Shown are actives, neighbours in structure and some others; about 2.4% of the full set was active somewhere.
ROMK primary: modulates human ROMK potassium channel activity | P48048 | Tet-inducible ROMK, thallium flux fluorescence; actives lie on both sides | B-score at 10 µM | 2% of 130,000 active | AID 1918;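 active means signal ratio slope over the read window, or its plate-corrected B-score, at least 3 SD from the plate mean, either direction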;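 further: B-score of the F/F0 ratio slope over 7 to 12 s after thallium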
Target sequence (P48048 whole entry, looked up): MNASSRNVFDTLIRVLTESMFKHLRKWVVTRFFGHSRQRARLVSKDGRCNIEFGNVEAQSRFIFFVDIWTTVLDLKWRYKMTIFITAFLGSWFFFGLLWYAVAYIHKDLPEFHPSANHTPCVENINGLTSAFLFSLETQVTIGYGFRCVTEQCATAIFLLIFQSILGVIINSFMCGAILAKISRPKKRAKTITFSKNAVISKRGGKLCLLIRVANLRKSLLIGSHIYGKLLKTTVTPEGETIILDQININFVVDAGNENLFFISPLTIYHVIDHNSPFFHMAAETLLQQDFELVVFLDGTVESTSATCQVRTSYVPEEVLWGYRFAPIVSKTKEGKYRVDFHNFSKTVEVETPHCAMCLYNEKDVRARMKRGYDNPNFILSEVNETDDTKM
HSV replic up: increases HSV replication in cells. HSV replication augmentation in cells, fold increase. maximum fold increase. 0.005% of 220,000 active; in the data active means maximum fold increase above about 1.5; inconclusive means no clear call, values can overlap the other calls; tested in PC3 cells
INS promoter inh: TRM-6 insulin promoter activity inhibition. TRM-6 cells (human fetal islet line), insulin promoter-eGFP reporter, imaging; reporter expression induced with tamoxifen. inhibition, % at 2 µM. 0.9% of 130,000 active. AID 1273;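 active means inhibition above the mean plus 3 SD, with well images judged a real hit on visual review, cut at about 60% in these data, passing the limit was not always enough; inconclusive means inhibition over the cutoff but images rejected on review; inactive means inhibition not above the cutoff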
bCat nuc transl: modulators of beta-catenin nuclear translocation | 0.3% of 190,000 active | HeLa beta-catenin nuclear translocation, immunofluorescence imaging | AID 1665 | nuclear translocation activity, % at 5 µM;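 active means nuclear translocation activity above 50% at 5 µM, with a well cell count of 50 or more; inconclusive means wells under 50 cells across six images, flagged as toxic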;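 further: per-cell ratio of nuclear to cytoplasmic median beta-catenin stain intensity; plate controls were DMSO negative control for no effect and GSK-3 inhibitor IX positive control for full effect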
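Test system: HeLa cells, endogenous beta-catenin; Compound: single 5 µM dose plus 0.02–20 µM confirmation series; Times: compound exposure 24 h at 37°C; Signal: fluorescence imaging of beta-catenin antibody stain plus DAPI; Read-out: % activation, nuclear-to-cytoplasmic median beta-catenin signal ratio per cell.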
MT stabilize HCS: microtubule stabilization, imaging screen; HeLa tubulin immunostaining HCS, 24 h; share of cells brighter than vehicle mean+2SD; % tubulin-high responders, % at 10 µM; 0.83% of 200,000 active;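 active means plate Z-score above 3 for both tubulin-high and condensed-nucleus cell shares, with cell loss under 80%, at 10 µM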;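 further: anti alpha tubulin signal scored within the nucleus-defined area of each cell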
ROMK hit retest: retested hit modulating human ROMK potassium channel | shares compounds with ROMK primary | ROMK thallium flux, fluorescence ratio; active compounds read low | normalized thallium flux (F/F0 slope) at 10 µM | 54% of 3,000 active | AID 1917;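 active means Flux at 10 µM at least 3 SD below or above vehicle control mean in one or both replicates; inconclusive means no clear call, values can overlap the other calls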
* marks the source's active call; other numbers are inactive results; i = inactive; ? = inconclusive; / = not tested or not shown.

SMILES	ROMK primary	HSV replic up	INS promoter inh	bCat nuc transl	MT stabilize HCS	ROMK hit retest
CCOC(=O)c1c(-c2ccc(-c3ccccc3)cc2)csc1NC(=O)C1C2CCC(O2)C1C(=O)O (stereo unspecified)	/	i	0	/	3	0.11*
OC(CNCC1CCCO1)Cn1c2ccccc2c2ccccc21 (stereo unspecified)	-4.1*	i	/	-3	3	0.061*
CCOC(=O)c1cc2ccccc2n1CCN(CC)CC	5*	i	-78	-4	1	?
CC1CCN(C(=S)NCCc2ccccc2)CC1	/	i	-32	-1	3	/
COc1ccc(-c2cnc3n2CCCCC3)cc1	/	i	/	0	/	/
O=C(NCC1CCCO1)C1CCCN(c2ncccn2)C1 (stereo unspecified)	/	i	-12	-2	4	0.076
COC(=O)c1ccc(Nc2c([N+](=O)[O-])c(=O)oc3ccccc23)cc1	0.51	i	/	0	/	/
CCCC/C=C/C(NC(=O)c1ccc(C(=O)OC)cc1)c1ccccc1 (stereo unspecified)	/	i	/	/	/	/
CCN1/C(=C/c2ccc3cccc(C)c3[n+]2CC)Sc2ccccc21	/	/	-233	/	7	/
Oc1ccc(Cl)cc1-c1cc(-c2ccccc2)n[nH]1	/	i	/	3	2	/
C=CCNc1sc(C(=O)c2ccccc2)c(N)c1C#N	/	i	-3	1	3	/
Cc1cc(NC(=O)CN2C(=O)/C(=C/c3cccc(Br)c3)SC2=S)no1	-4.2*	i	36	0	5	0.081
Cc1cn2c(-c3ccc(Cl)cc3)nnc2s1	/	i	/	1	2	0.071
COc1ccc(NCC(=O)N/N=C2\CCCC(C)C2)cc1 (stereo unspecified)	2.1*	i	20	/	2	0.077
CCCOC(=O)c1[nH]c2c(c1C)C(=O)CC(c1ccc(OC)c(OC)c1)C2 (stereo unspecified)	-0.62	i	7	-4	3	/
CN(C)c1ccnc(Nc2ccccc2)c1C#N	/	i	/	2	6	/
NS(=O)(=O)c1ccc(CCNC(=O)CSc2nc3ccccc3c(=O)n2CCC(=O)N2CCCCC2)cc1	0.00082	i	21	-1	3	/
O=c1c2ccccc2c(/C=N/NS(=O)(=O)c2ccccc2)c(O)n1-c1ccccn1	0.67	?	7	1	3	/
CCOC(=O)N1CCN(c2c(N3CCN(c4ccccc4F)CC3)c(=O)c2=O)CC1	/	i	/	0	/	/
CCCN1C(=O)/C(=C\C=C2/Sc3ccccc3N2CC)SC1=S	0.99	?	-388	12	10	/
COc1ccc(-n2nc(C#N)c(Cl)cc2=O)cc1	-2.8*	i	-4	6	5	0.052*
Cc1ccccc1C(=O)NNC(=S)Nc1cccc(C(F)(F)F)c1	/	i	11	2	4	0.064*
COc1ccc(-c2nnnn2-c2ccc(F)cc2F)cc1	-3.3*	i	5	0	4	?
COc1ccc(/C(C)=N/NC(=O)CNC(=O)CCc2ccccc2)c(OC)c1	/	i	/	2	/	/
O=C(CCl)N(c1ccccc1)c1ccccc1	-5.4*	i	/	0	6	0.053*
SMILES	ROMK primary	HSV replic up	INS promoter inh	bCat nuc transl	MT stabilize HCS	ROMK hit retest
CC(C)CC1NC(=O)N(CC(=O)NC2CCCc3ccccc32)C1=O (stereo unspecified)	0.49	i	/	-1	1	/
O=C(NCCN1CCOCC1)NC1(C(F)(F)F)Oc2ccc(Cl)cc2O1 (stereo unspecified)	-0.16	i	-118	2	4	/
O=C(Nc1ccccc1)c1ccccc1NS(=O)(=O)c1ccc(Cl)s1	/	i	-21	6	3	/
N#CC(C#N)=C1C=CC=CN1/C(=C\c1ccco1)C(=O)c1ccc(Cl)cc1	-3*	i	/	1	4	0.045*
CC1=C(C(=O)OC2CCCCC2)C(c2ccco2)C2=C(CC(C)(C)CC2=O)N1 (stereo unspecified)	/	i	-16	-4	2	0.076
CNC(=O)c1[nH]cnc1C(=O)Nc1ccc(OC)cc1	3.4*	i	/	-1	/	0.087
CCCCOC(=O)Nc1cccc(Cl)c1C	-0.33	i	38	-9	1	/
CC(C)OC(=O)C(C)Nc1ccc(F)c(Cl)c1 (stereo unspecified)	/	i	/	1	/	/
CCc1ccc(OCC(=O)Nc2cc(S(=O)(=O)CC)ccc2O)cc1	0.11	/	/	2	3	/
CCOc1cc(C2C(C#N)=C(N)OC(C)=C2C(C)=O)c(Br)c(Br)c1OC(C)C (stereo unspecified)	-3.6*	i	-31	0	5	0.079
Cc1cc(C)c2[nH]c(=O)c(C(c3nnnn3C(C)(C)C)N(Cc3ccco3)CC3CCCO3)cc2c1 (stereo unspecified)	-3.3*	i	-9	3	2	0.058*
COc1ccccc1/C=C/C=N/NC(=O)CCn1nnc2ccccc21	-0.074	i	-26	2	8	/
CCOC(=O)c1n[nH]c(=O)c2ccccc12	1.4	i	/	-1	4	/
COc1ccc2c(Cl)c(C(=O)N/N=C3\CCCC(=O)C3)sc2c1	-3.1*	?	/	-5	2	0.074
COc1cc(C(=O)Nc2nnc(C)s2)c([N+](=O)[O-])cc1OC	/	i	/	-2	/	/
COc1cc(C(=O)OC2CC3CCC2(C)C3(C)C)ccc1OC(C)=O (stereo unspecified)	/	i	/	1	1	/
COc1ccc(S(=O)(=O)N2CCC(C(=O)Nc3c(F)cccc3F)CC2)cc1	/	i	/	1	1	0.073
COc1cc(C2CC(=O)c3cnc(N)nc3C2)cc(OC)c1OC (stereo unspecified)	3.9*	i	42	-5	2	0.072
CCCCCOC(=O)c1[nH]c2c(c1C)C(=O)CC(c1ccco1)C2 (stereo unspecified)	2.1	i	-37	59*	10	0.085
O=C(NC1CCCCC1)C(c1cccnc1)N(C(=O)CCl)c1cccc(Cl)c1 (stereo unspecified)	-3.3*	i	i	25	14*	0.051*
O=C(NC1CCCCCC1)c1cc(S(=O)(=O)N2CCCCC2)ccc1N1CCOCC1	-3.2*	i	27	-2	3	0.061*
COCCCN=C1NN=C(c2cc(C)n(-c3ccccc3)c2C)CS1	-0.024	i	6	0	3	/

Bioassay records: PubChem BioAssay, several laboratories
